Data on 25 molecules can be found in ChEMBL document CHEMBL2440077, “Synthesis and antiprotozoal activity of dicationic 2,6-diphenylpyrazines and aza-analogues” (Bioorg Med Chem, 2013).

Activity calls are given as the source filed them. No cut-off for these calls is given here.

One data set deals with L6. As to the kind of experiment: Cytotoxicity against rat L6 cells assessed as cell viability after 70 hrs by Alamar blue assay. It counts as cell-based. The note with it: L6, 70 h.
Another data set relates to Liver microsomes. As to the kind of experiment: Half life in human liver microsomes by UV-HPLC analysis. It counts as ADME, Microsome. Put shortly:
(§1)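 Substrate at 10 μM with 0.5 mg/ml pooled human or mouse liver microsomes, 0.5% DMSO, in 100 mM phosphate pH 7.4 with 3.3 mM MgCl2. After 5-min pre-equilibration at 37°C, 1 mM β-NADPH is added; triplicates.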
A general note: Liver microsomes are a subcellular fraction often used to study metabolism.

The test system of data set [1] is Trypanosoma brucei rhodesiense. As to the kind of experiment: Antitrypanosomal activity against Trypanosoma brucei rhodesiense STIB900 assessed as parasite growth inhibition after 70 hrs by Alamar blue assay. The class given is functional, organism-based. The following applies: STIB900, 70 h. In general terms: Alamar Blue is a resazurin reagent that responds to reducing activity.

The subject of data set [2] is Plasmodium falciparum. Briefly: Antiplasmodial activity against Plasmodium falciparum K1 assessed as [3H]-hypoxanthine incorporation after 48 hrs by liquid scintillation counting analysis. The class given is functional, organism-based.
Data set [3] relates to Liver. Briefly: Half life in mouse liver microsomes by UV-HPLC analysis. The class given is ADME, Microsome. Put shortly:
as §1

The subject of data set [4] is Trypanosoma brucei rhodesiense. As to the kind of experiment: Antitrypanosomal activity against Trypanosoma brucei rhodesiense STIB900 infected in NMRI mouse assessed as mouse survival at 5 mg/kg, ip administered on day 3 post infection for 4 days measured up to 60 days. The class given is functional. The following applies: route intraperitoneal.
Data set [5] deals with Trypanosoma brucei rhodesiense. As to the kind of experiment: Antitrypanosomal activity against Trypanosoma brucei rhodesiense STIB900 infected in NMRI mouse assessed as cured animal at 5 mg/kg, ip administered on day 3 post infection for 4 days measured up to 60 days. The class given is functional, organism-based. Also on record: dose 5 mg/kg. The procedure, abridged:
(§2)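 Acute-stage mouse model: compound dosed daily for 4 days. A cure is a mouse surviving parasite-free for 60 days. Average days of survival also recorded.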

The subject of data set [6] is Trypanosoma brucei brucei. Briefly: Antitrypanosomal activity against Trypanosoma brucei brucei GVR35 infected in NMRI mouse assessed as mouse survival at 100 mg/kg, po administered on day 21 post infection for 10 days measured up to 180 days. It counts as functional. The procedure, abridged:
(§3)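 Oral dosing in the T. b. brucei GVR35 second-stage (CNS) mouse model, daily for 5 or 10 days. Cure means survival for more than 180 days after infection with no parasitemia relapse. Mean survival days are computed across mice with and without relapse.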

The test system of data set [7] is Trypanosoma brucei brucei. As to the kind of experiment: Antitrypanosomal activity against Trypanosoma brucei brucei GVR35 infected in NMRI mouse assessed as mouse survival at 100 mg/kg, po administered on day 21 post infection for 5 days measured up to 180 days. The class given is functional. Put shortly:
as §3

Data set [8] concerns Trypanosoma brucei rhodesiense. As to the kind of experiment: Antitrypanosomal activity against Trypanosoma brucei rhodesiense STIB900 infected in NMRI mouse assessed as mouse survival at 20 mg/kg, ip administered on day 3 post infection for 4 days measured up to 60 days. The note with it: route intraperitoneal. The class given is functional.
Data set [9] relates to Trypanosoma brucei brucei. Briefly: Antitrypanosomal activity against Trypanosoma brucei brucei GVR35 infected in NMRI mouse assessed as cured animal at 100 mg/kg, po administered on day 21 post infection for 5 days measured up to 180 days. The class given is functional, organism-based. Further details: dose 100 mg/kg. The procedure, abridged: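 Second-stage CNS model, oral dosing. A cure is survival beyond 180 days after infection without parasitemia relapse. Mean survival days are computed from mice with and without relapse. Reference diamidine control given once at 40 mg/kg ip.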

Data set [10] deals with Trypanosoma brucei rhodesiense. Briefly: Antitrypanosomal activity against Trypanosoma brucei rhodesiense STIB900 infected in NMRI mouse assessed as cured animal at 20 mg/kg, ip administered on day 3 post infection for 4 days measured up to 60 days. It counts as functional, organism-based. Further details: dose 20 mg/kg. The procedure, abridged: as §2
Data set [11] concerns Plasmodium falciparum. Briefly: Potency index, ratio of pentamidine IC50 to compound IC50 for Plasmodium falciparum K1. The class given is functional.
The subject of data set [12] is Trypanosoma brucei rhodesiense. As to the kind of experiment: Antitrypanosomal activity against Trypanosoma brucei rhodesiense STIB900 infected in NMRI mouse assessed as cured animal at 100 mg/kg, ip administered on day 3 post infection for 4 days measured up to 60 days. It counts as functional, organism-based. Further details: dose 100 mg/kg. Put shortly:
as §2

Data set [13] relates to Trypanosoma brucei rhodesiense. Briefly: Antitrypanosomal activity against Trypanosoma brucei rhodesiense STIB900 infected in NMRI mouse assessed as mouse survival at 100 mg/kg, ip administered on day 3 post infection for 4 days measured up to 60 days. It counts as functional. The note with it: route intraperitoneal.
Data set [14] relates to Liver. Briefly: Half life in Swiss Webster mouse liver S9 fraction by UV-HPLC analysis. The class given is ADME, subcellular.
Data set [15] deals with Trypanosoma brucei rhodesiense. Briefly: Antitrypanosomal activity against Trypanosoma brucei rhodesiense STIB900 infected in NMRI mouse assessed as cured animal at 10 mg/kg, ip administered on day 3 post infection for 4 days measured up to 60 days. Further details: dose 10 mg/kg. The class given is functional, organism-based. The procedure, abridged: as §2

The IC50 is the concentration that inhibits the measured activity by half. With `CO/N=C(\N)c1ccc(-c2cncc(-c3ccc(/C(N)=N\OC)cc3)n2)cn1`, the results for the IC50 (in the data set with L6; in data set [1]; in the data set on Plasmodium falciparum [2]) were more than 185 µM, 194 µM and 0.453 µM, respectively. In addition, the results for the t1/2 in the data set on Liver microsomes and with Liver [3] were 6.5 min and 35 min, respectively.
Regarding `N=C(N)c1ccc(-c2cncc(-c3ccc(C(=N)N)cn3)n2)nc1`, the half-maximal inhibitory concentration (IC50) with L6 turned out to be 139 µM; in data set [1], 0.037 µM; in the data set with Plasmodium falciparum [2], 0.031 µM. Moreover, the Survival in [4] is more than 53.75 days.
Turning to `N=C(N)c1ccc(-c2cncc(-c3ccc(C(=N)N)cc3F)n2)c(F)c1`, the outcome in [5] was inactive. Also, the results for the 50% inhibitory concentration (IC50) (in the data set on L6; in data set [1]) were 29.8 µM and 0.027 µM, respectively. Also, the Survival in [4] is more than 41 days.
With `CO/N=C(\N)c1ccc(-c2cncc(-c3ccc(/C(N)=N\OC)cc3)n2)cc1`, the MSD in data set [6] was more than 180 days; in [7], more than 173.8 days. The results for the IC50 (with L6; in data set [1]; in the data set with Plasmodium falciparum [2]) were 58.7 µM, 18.9 µM and 0.41 µM, respectively. The t1/2 with Liver microsomes came to 8.6 min; in the data set with Liver [3], 26 min.
Consider `N=C(N)c1ccc(-c2ccc(-c3ccc(C(=N)N)cc3)o2)cc1` [FURAMIDINE], for which the Survival in data set [8] was more than 57.75 days; in [4], more than 46 days.
Consider `N=C(N)c1ccc(-c2cncc(-c3ccc(C(=N)N)cn3)n2)cc1`, for which, in data set [5], the result was Active. The results for the 50% inhibitory concentration (IC50) (with L6; in data set [1]; with Plasmodium falciparum [2]) were 117 µM, 0.014 µM and 0.052 µM, respectively. The Survival in data set [4] was more than 60 days.
Regarding `CO/N=C(\N)c1ccc(-c2ccc(-c3ccc(/C(N)=N/OC)cn3)o2)nc1`, in data set [9], the outcome was Active. Further, the MSD in data set [7] is more than 180 days.
For the molecule `N=C(N)c1ccc(-c2cncc(-c3ccc(C(=N)N)nc3)n2)cc1`, the IC50 in the data set with L6 worked out at 34.1 µM; in data set [1], 0.006 µM; with Plasmodium falciparum [2], 0.01 µM. In data set [4], the Survival is more than 60 days.
Turning to `N=C(N)c1ccc(-c2cncc(-c3ccc(C(=N)N)nc3)n2)cn1`, the IC50 in the data set on L6 came to 24.4 µM; in data set [1] it was 0.0048 µM; with Plasmodium falciparum [2] it was 0.085 µM. Also, the Survival in data set [4] was more than 36.5 days.
For the molecule `N=C(N)c1ccc(-c2ccc(-c3ccc(C(=N)N)cn3)o2)nc1`, the Survival in data set [8] is more than 60 days; in data set [4] it was more than 49.5 days. Further, in the data set on L6, the IC50 amounted to 83 µM. For the same molecule, in data set [10], the outcome was Active.
On to `CO/N=C(\N)c1ccc(-c2cncc(-c3ccc(/C(N)=N\OC)cc3)n2)nc1`, for which the 50% inhibitory concentration (IC50) with L6 was more than 180 µM; in data set [1] it was 25.3 µM; in the data set with Plasmodium falciparum [2] it was 5.6 µM. For the same molecule, the t1/2 amounted to 7.6 min in the data set with Liver microsomes and 210 min with Liver [3].
Regarding `N=C(N)c1ccc(-c2cncc(-c3ccc(C(=N)N)cc3)n2)cc1`, the results for the half-inhibitory concentration (IC50) (in the data set on L6; in [1]; with Plasmodium falciparum [2]) were 80.8 µM, 0.0058 µM and 0.01 µM, respectively. For the same molecule, in the data set on Plasmodium falciparum [11], the “Ratio IC50” value is on record as 5. Also, the Survival in data set [4] was more than 53.5 days.
As to `N=C(NO)c1ccc(-c2ccc(-c3ccc(/C(N)=N\O)cc3)o2)cc1`, the outcome in [12] was inactive. Besides, in data set [13], the Survival was 50 days. In the data set with Liver [14], the t1/2 came to 29 min.
Regarding `N/C(=N\O)c1ccc(-c2cncc(-c3ccc(/C(N)=N/O)nc3)n2)cc1`, the IC50 in the data set with L6 stood at 5 µM; in data set [1], 10.8 µM; in the data set on Plasmodium falciparum [2] it was 0.453 µM. In the data set with Liver [14], this molecule yielded a t1/2 of 36 min.
On to `N/C(=N\O)c1ccc(-c2cncc(-c3ccc(/C(N)=N/O)cn3)n2)cc1`, for which the values for the IC50 (in the data set with L6; in data set [1]; in the data set with Plasmodium falciparum [2]) were 24.6 µM, 7.78 µM and 8.4 µM, respectively. In the data set on Liver [14], this molecule registered a t1/2 of 30 min.
For the molecule `N/C(=N\O)c1ccc(-c2cncc(-c3ccc(/C(N)=N/O)cc3)n2)cc1`, the values for the IC50 (with L6; in data set [1]; in the data set with Plasmodium falciparum [2]) were 2.9 µM, 7.95 µM and 0.87 µM, respectively. In addition, the result in data set [9] and in [15] was inactive. Besides, the t1/2 in the data set with Liver [14] amounted to 1.9 min. The MSD in data set [7] worked out at 69 days.
Turning to `N/C(=N\O)c1ccc(-c2cncc(-c3ccc(/C(N)=N/O)cn3)n2)nc1`, the figures for the concentration for half-maximal inhibition (IC50) (in the data set on L6; in data set [1]; in the data set with Plasmodium falciparum [2]) were more than 196 µM, 90.6 µM and 7.01 µM, respectively. The same molecule gave a t1/2 in the data set with Liver [14] of 20 min.
On to `CO/N=C(\N)c1ccc(-c2cncc(-c3ccc(/C(N)=N\OC)nc3)n2)cn1`, for which the results for the IC50 (in the data set with L6; in data set [1]; with Plasmodium falciparum [2]) were more than 212 µM, 7.87 µM and 0.328 µM, respectively. Also, the t1/2 in the data set on Liver microsomes stood at 14 min; in the data set on Liver [3] it was 59 min.
With `Cc1cc(C(=N)N)ccc1-c1cncc(-c2ccc(C(=N)N)cc2C)n1`, the 50% inhibitory concentration (IC50) was found to be 117 µM with L6, 0.462 µM in [1] and 0.323 µM in the data set with Plasmodium falciparum [2].
`N/C(=N\O)c1ccc(-c2cncc(-c3ccc(/C(N)=N\O)nc3)n2)cn1`: the IC50 was more than 190 µM with L6, 95.4 µM in data set [1] and 0.785 µM in the data set with Plasmodium falciparum [2]. Moreover, in data set [9], the outcome was inactive. For the same molecule, the t1/2 with Liver [14] stood at 51 min. Moreover, in data set [7], the MSD stood at 95.2 days.
Take `CONC(=N)c1ccc(-c2ccc(-c3ccc(C(=N)NOC)cc3)o2)cc1` [PAFURAMIDINE]: the values for the t1/2 in the data set with Liver microsomes and with Liver [3] were 6.8 min and 150 min, respectively. The MSD in [7] is more than 167.8 days. For the same molecule, the result in data set [15] was Active.
In the case of `N=C(N)c1ccc(-c2cnc(-c3ccc(C(=N)N)cc3)cn2)cc1`, the outcome in data set [5] was inactive. Also, the Survival in [4] worked out at 36.5 days.
On to `CO/N=C(\N)c1ccc(-c2ccc(-c3ccc(/C(N)=N/OC)cn3)o2)cc1`, for which the outcome in data set [9] was Active. Further, in data set [7], the MSD was more than 180 days.
On to `CO/N=C(\N)c1ccc(-c2cncc(-c3ccc(/C(N)=N\OC)cn3)n2)nc1`, for which the IC50 in the data set on L6 is 20.1 µM; in data set [1] it was 120 µM; in the data set on Plasmodium falciparum [2] it was 7.39 µM. Also, the t1/2 was found to be 70 min with Liver microsomes and 200 min with Liver [3]. Besides, in data set [9], the result was inactive. Besides, in data set [7], the MSD amounted to 67.2 days.
`N=C(N)c1ccc(-c2ccc(-c3ccc(C(=N)N)cn3)o2)cc1`: the Survival is more than 60 days in [8] and more than 54.5 days in data set [4]. The result in data set [10] was Active.
